The record followed here is ChEMBL document CHEMBL6177920, “Natural product-inspired [3 + 2] cycloaddition-based spirooxindoles as dual anticancer agents: synthesis, characterization, and biological evaluation by in vitro and in silico methods” (RSC Med Chem, 2025).

Active and inactive are the calls of the source. The rule behind the calls is not given here.

Broadly, the IC50 is the point on the concentration scale where inhibition reaches its midpoint.

The subject of test [1] is MDA-MB-468. Nature of the test: Antiproliferative activity against human MDA-MB-468 cells assessed as inhibition of cell proliferation incubated for 24 to 72 hrs by SRB assay. The test is classed as functional, cell-based. The essentials: (§1)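 Cells seeded 1 × 10^4/well in DMEM + 10% FBS, incubated overnight at 37 °C, 5% CO2. Treated with serial dilutions, 62.5–1000 µM for MDA-MB-468 and 62.5–2000 µM for HCT 15, for 24, 48 and 72 h. DMSO 0.5% in the 2x working stock. Sulforhodamine-B read-out, % inhibition = (control − sample)/control × 100. Triplicate experiments, ≥4 replicates per concentration.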

In test [2] the test system is HCT-15. Nature of the test: Induction of cell cycle arrest in human HCT-15 cells assessed as decrease in cells at S phase at 50 to 200 uM. The test is classed as functional, cell-based. The settings on record: dose 50-200 µM. Summed up: (§2)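 MDA-MB-468 or HCT 15 cells were seeded at 2 × 10^5 per 2 mL well in 6-well plates and exposed for 48 h to 50, 100 or 200 µM, with DMSO as control. Cells were trypsinized, spun 300×g for 5 min at 25 °C and fixed in cold 70% ethanol (30 min, ice). RNase A (100 µM, 4 h) was added, then PI (stock 50 µM, 10 min, RT). Phase distribution (sub-G0/G1, G0/G1, S, G2/M) was read by flow cytometry.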

The subject of test [3] is HCT-15. Nature of the test: Induction of apoptosis in human HCT-15 cells assessed as decrease in caspase 3 activity. The test is classed as functional, cell-based. The essentials: (§3)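 Cells seeded 5 × 10^5/2 mL and incubated overnight at 37 °C. Treated 24 h at 37 °C with 62.5–1000 µM (MDA-MB-468) or 62.5–2000 µM (HCT 15), then a further 24 h incubation step. Trypsinized, fixed in cold 70% ethanol 30 min at −20 °C, PBS-washed, stained 30 min in the dark at room temperature with anti-caspase-3/7 antibody. FACS on FL1 gave % caspase-3 cells; mean ± SD of triplicates.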

Test [4] concerns HCT-15. Nature of the test: Induction of cell cycle arrest in human HCT-15 cells assessed as decrease in cells at G0/G1 phase at 50 to 200 uM. The class given is functional, cell-based. The settings on record: dose 50-200 µM. The essentials: as §2
Test [5] relates to MDA-MB-468. Description: Induction of cell cycle arrest in human MDA-MB-468 cells assessed as increase in cells at G0/G1 phase at 50 uM. The class given is functional, cell-based. The essentials:
as §2

The test system of test [6] is MDA-MB-468. Nature of the test: Induction of cell cycle arrest in human MDA-MB-468 cells assessed as decrease in cells at G0/G1 phase at 100 to 200 uM. The class given is functional, cell-based. As to conditions: dose 100-200 µM. Summed up: as §2
Test [7] deals with HCT-15. Nature of the test: Induction of cell cycle arrest in human HCT-15 cells assessed as accumulation of cells at G2/M phase at 200 uM (reference value: 12.25 %). The class given is functional. The settings on record: time 48 hrs.
Test [8] relates to MDA-MB-468. Description: Induction of apoptosis in human MDA-MB-468 cells assessed as increase in caspase 3 activity at 62.5 to 1000 uM. The test is classed as functional, cell-based. As to conditions: dose 62.5-1000 µM. The essentials: (§4)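 Cells were plated at 5 × 10^5 per 2 mL in 6-well plates and held overnight at 37 °C in CO2. They were then treated for 24 h at 37 °C, with MDA-MB-468 at 62.5–1000 µM and HCT 15 at 62.5–2000 µM. Cells were trypsinized, fixed 30 min at −20 °C in cold 70% ethanol, PBS-washed and labelled with anti-caspase-3/7 antibody (30 min, dark, RT). Flow cytometry (FL1) gave % caspase-3-expressing cells, triplicate, mean ± SD.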

Test [9] has as its system MDA-MB-468. Description: Induction of cell cycle arrest in human MDA-MB-468 cells assessed as decrease in cells at S phase at 50 to 200 uM. The class given is functional, cell-based. As to conditions: dose 50-200 µM. Summed up: as §2
Test [10] deals with HCT-15. Nature of the test: Induction of apoptosis in human HCT-15 cells assessed as cell death by measuring red signals by acridine orange/EtBr staining based analysis. The test is classed as functional. The settings on record: read-out: LD50 (the source's name). The essentials:
(§5)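 Cells seeded 0.3 × 10^6/well and grown about 36 h. Exposed 48 h to 250, 500 and 1000 µM (MDA-MB-468) or 500, 1000 and 2000 µM (HCT 15); 0.5% DMSO control. Trypsinized, stained 5 min with EtBr (100 µM) plus acridine orange (100 µM). Fluorescence microscopy counted green live versus orange dead cells, reported as % dead cells.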

In test [11] the test system is MDA-MB-468. Description: Induction of cell cycle arrest in human MDA-MB-468 cells assessed as decrease in cells at G2/M phase at 50 to 200 uM. The test is classed as functional, cell-based. As to conditions: dose 50-200 µM. Summed up:
as §2

Test [12] relates to MDA-MB-468. Description: Induction of apoptosis in human MDA-MB-468 cells assessed as increase in caspase 3 activity. The test is classed as functional, cell-based. Summed up: as §3
Test [13] relates to MDA-MB-468. Description: Induction of cell cycle arrest in human MDA-MB-468 cells assessed as increase in cells at sub G0/G1 phase at 200 uM (reference value: 1.78 %). The class given is functional. The essentials: as §2
In test [14] the test system is HCT-15. Description: Induction of apoptosis in human HCT-15 cells assessed as decrease in caspase 3 activity at 2000 uM. The class given is functional, cell-based. The essentials: as §4
Test [15] concerns HCT-15. Nature of the test: Antiproliferative activity against human HCT-15 cells assessed as inhibition of cell proliferation incubated for 24 to 72 hrs by SRB assay. The class given is functional, cell-based. Summed up: as §1
Test [16] relates to MDA-MB-468. Description: Induction of apoptosis in human MDA-MB-468 cells assessed as cell death by measuring red signals by acridine orange/EtBr staining based analysis. The class given is functional. As to conditions: read-out: LD50 (the source's name). Summed up:
as §5

In test [17] the test system is HCT-15. Description: Induction of cell cycle arrest in human HCT-15 cells assessed as reduction in S phase at 200 uM. The test is classed as functional, cell-based. The essentials:
(§6)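 HCT 15 cells at 2 × 10^5/2 mL/well treated 48 h with 50, 100 or 200 µM, with DMSO control. Trypsinized, centrifuged 300 × g for 5 min, fixed 30 min in cold 70% ethanol on ice. Treated with RNase A 4 h, then propidium iodide 10 min at room temperature. Flow cytometry gave % sub-G0/G1, G0/G1, S and G2/M.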

In test [18] the test system is HCT-15. Nature of the test: Induction of cell cycle arrest in human HCT-15 cells assessed as reduction in G0/G1 phase at 200 uM. The test is classed as functional, cell-based. Summed up:
as §6

Test [19] concerns MCF7. Description: Induction of cell cycle arrest in human MCF7 cells assessed as increase in cells at sub G0/G1 phase at 200 uM incubated for 48 hrs by flow cytometric analysis (reference value: 2.57 %). The class given is functional. A general note: A flow cytometer gives signals particle by particle.
For test [20], the system named is HCT-15. Description: Induction of cell cycle arrest in human HCT-15 cells assessed as decrease in cells at G2/M phase at 200 uM. The test is classed as functional, cell-based. Summed up: as §6
The test system of test [21] is HCT-15. Nature of the test: Induction of cell cycle arrest in human HCT-15 cells assessed as decrease in cells at sub G0/G1 phase at 100 uM. The class given is functional, cell-based. The essentials: as §6
In test [22] the test system is HCT-15. Description: Induction of cell cycle arrest in human HCT-15 cells assessed as decrease in cells at G2/M phase at 100 uM. The class given is functional, cell-based. The essentials:
as §6

The subject of test [23] is HCT-15. Nature of the test: Induction of cell cycle arrest in human HCT-15 cells assessed as decrease in cells at S phase at 100 uM. The test is classed as functional, cell-based. Summed up:
as §6

The test system of test [24] is HCT-15. Nature of the test: Induction of cell cycle arrest in human HCT-15 cells assessed as decrease in cells at G0/G1 phase at 100 uM. The test is classed as functional, cell-based. The essentials: as §6

For the compound `CCOc1ccc([C@@H]2C3CSCN3[C@]3(C(=O)Nc4ccccc43)[C@H]2C(=O)c2ccc(C)cc2)cc1OC` (stereo not given in full), the IC50 is 361 µM in [1], 365 µM in test [3], 407 µM in [12] and 274 µM in [15]. Moreover, the result in [2], in [4], in test [6], in [8], in test [9] and in test [11] was Active. Also, the result in test [5] and in test [14] was inactive. In addition, the figures for the Activity in test [7] and in test [13] were 43.5% and 44.5%, respectively. The CC50 turned out to be 312 µM in test [10] and 281 µM in [16].

Turning to `C=C1CC[C@H](O)C/C1=C/C=C1\CCC[C@]2(C)[C@@H]([C@H](C)CCCC(C)C)CC[C@@H]12` [CHOLECALCIFEROL], the outcome in [17], in test [18] and in test [20] was Active. In addition, the Activity in test [19] turned out to be 46.66%.

Take `O=c1[nH]cc(F)c(=O)[nH]1` [FLUOROURACIL]: the 50% inhibitory concentration (IC50) in test [1] was determined as 551 µM; in test [3] it was 426 µM; in test [12], 495 µM; in test [15], 579 µM. In addition, the CC50 in [10] was determined as 426 µM; in test [16], 495 µM. In test [21], the outcome was inactive. Also, the outcome in test [22], in test [23] and in [24] was Active.
